Assay results reported in PubChem BioAssay.
Unmarked numbers belong to inactive results.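 Rule for the calls, unless noted: active = viability increase at or above a cutoff of the median across tested compounds plus 3 SD (cut at about 8.5% in these data, passing the limit was not always enough); inconclusive = some gains above the cutoff, reason not given; inactive = the rest.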

Assay: Restrictive medium S. cerevisiae growth inhibition, OD615, pilot screen of yeast lifespan reduction project, restrictive growth control (AID 706;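 active = growth inhibition above a set limit, 3 SD over mean compound inhibition, in both replicates, cut at about 43% in these data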;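 note: modified DeaD lifespan yeast strain shifted to restrictive glucose medium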)
Conditions: OD615, 48 h, at 10 µM, hits give high values
Outline: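 System: Engineered S. cerevisiae DeaD strain | Detection: OD615 | Buffer or medium: CSMM-D glucose medium | Doses: 10 µM compound, 0.25% DMSO | Timing: 4 h pre-growth plus 48 h compound exposure, 30 °C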

Row | Structure (SMILES) | growth inhibition
1 | COc1ccc(C2CC3CC(c4ccccc4)N2O3)cc1 (stereo unspecified) | -2.38%
2 | COc1ccc(N2CC(C(=O)NC3CC(C)(C)NC(C)(C)C3)CC2=O)cc1 (stereo unspecified) | -4.41%
3 | O=C(NCC1CCCO1)C1CC(=O)N(c2ccc(F)c(Cl)c2)C1 (stereo unspecified) | -1.83%
4 | COc1cc(NC(=O)COc2ccc(F)cc2)nc(OC)n1 | 11.7%

Assay: viability gain of MRP-1-high H69AR cells under doxorubicin, pilot screen, MRP-1 activator project, CellTiter-Glo, duplicate (AID 807);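 note: compound pretreatment 18-22 h then 72 h combined with doxorubicin; 0% = doxorubicin alone and 100% = vehicle without doxorubicin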
Conditions: H69AR viability with doxorubicin, CellTiter-Glo luminescence; at 10 µM; hits give high values

Row | Structure (SMILES) | viability increase
5 | COCCNS(=O)(=O)c1cccc2cccnc12 | -1.69%
6 | Cc1ccc(C)c(N2CCN(C(=O)CCS(=O)(=O)c3cccc4nonc34)CC2)c1 | -5.38%
7 | Cc1cccc(-n2ccnc2SCC(=O)Nc2nnc(C)s2)c1 | -4.56%
8 | CC(=O)CSc1nc2ccc(Nc3nc(N4CCOCC4)nc(N4CCOCC4)n3)cc2s1 | -5.89%
9 | CCOC(=O)c1c(CN(CC)CC)oc2cc(Br)c(O)cc12 | -3.81%
10 | CCc1ccc2nc(NC3=NCN(CCOC)CN3)nc(C)c2c1 | -2.81%
11 | CCN(Cc1ccccc1)S(=O)(=O)c1ccc(S(=O)(=O)N2CCN(CCC#N)CC2)cc1 | -4.88%
12 | CCCCS(=O)CC(COCc1ccccc1)OC(=O)CSc1nc(C)cc(C)n1 (stereo unspecified) | -1.32%
13 | COc1ccc(C(=O)N2CCC(C(=O)Nc3ccc(OC)c(OC)c3)CC2)cc1 | -0.38%
14 | CSC1=NCCN1C(=O)Cc1ccc(Cl)cc1 | 4.4%
15 | O=C1NCCCC1C(=O)N1CCN(C(c2ccccc2)c2ccccc2)CC1 (stereo unspecified) | 1%
16 | O=C(CCNS(=O)(=O)c1cccc2nsnc12)NC1CCCc2ccccc21 (stereo unspecified) | -4.33%
